The values below come from ChEMBL document CHEMBL1129254, “3-[2-(N-phenylacetamide)]-1,5-benzodiazepines: orally active, binding selective CCK-A agonists” (J Med Chem, 1996).

Molecules are shown by their SMILES. Bounds are passed on as bounds.

In test [1] the target is T1, Cholecystokinin receptor type A (Cavia porcellus) (UniProt Q63931).
T1 sequence (whole entry): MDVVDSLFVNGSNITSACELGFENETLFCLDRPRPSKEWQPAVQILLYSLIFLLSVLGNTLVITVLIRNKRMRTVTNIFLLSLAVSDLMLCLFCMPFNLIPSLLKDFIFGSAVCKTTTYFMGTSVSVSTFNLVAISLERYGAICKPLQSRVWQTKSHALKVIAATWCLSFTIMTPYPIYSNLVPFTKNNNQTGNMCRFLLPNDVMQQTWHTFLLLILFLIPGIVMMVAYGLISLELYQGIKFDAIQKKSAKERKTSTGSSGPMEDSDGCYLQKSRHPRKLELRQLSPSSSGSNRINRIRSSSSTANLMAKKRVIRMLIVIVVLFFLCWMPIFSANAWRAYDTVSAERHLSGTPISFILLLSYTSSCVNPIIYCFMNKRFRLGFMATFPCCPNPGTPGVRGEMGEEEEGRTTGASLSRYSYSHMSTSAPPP
Briefly: In vitro agonist activity against Cholecystokinin type A receptor isolated from guinea pig gall bladder. The test is classed as functional, tissue-based.

For a further test, the species on record is Cavia porcellus. Briefly: Relative efficacy determined by the maximal contraction observed at 30 uM, standardized to CCK-8. The test is classed as functional. A digest of the protocol: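 Isolated guinea pig gallbladder contraction. Maximal contraction at 30 μM test ligand expressed relative to CCK-8 (1 μM) = 1.0; n ≥ 3.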
Test [2] concerns Mus musculus. In words: Compound tested in vivo for mouse gallbladder emptying at 0.1 uM/kg, ip. The class given is functional.
Test [3] has as its target T2, Gastrin/cholecystokinin type B receptor (Homo sapiens, UniProt P32239).
T2 sequence (P32239 whole entry): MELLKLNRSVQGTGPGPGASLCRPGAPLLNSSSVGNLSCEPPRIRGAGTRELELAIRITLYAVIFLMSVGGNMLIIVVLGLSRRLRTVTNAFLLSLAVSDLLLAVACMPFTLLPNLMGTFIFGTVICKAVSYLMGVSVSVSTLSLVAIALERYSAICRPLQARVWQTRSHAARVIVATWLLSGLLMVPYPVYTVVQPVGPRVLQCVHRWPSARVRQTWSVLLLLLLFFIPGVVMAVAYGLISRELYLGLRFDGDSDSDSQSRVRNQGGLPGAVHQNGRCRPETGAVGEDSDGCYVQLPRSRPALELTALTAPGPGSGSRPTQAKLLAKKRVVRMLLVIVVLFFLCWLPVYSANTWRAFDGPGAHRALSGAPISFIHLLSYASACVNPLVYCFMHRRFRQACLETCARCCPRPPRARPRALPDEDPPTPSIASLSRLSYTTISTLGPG
Briefly: Binding affinity against human Cholecystokinin type B receptor in CHO-K1 cells using [125I]-Bolton-Hunter CCK-8 as radioligand. The test is classed as cell-based.

Test [4] has as its system Mus musculus. Briefly: Compound tested in vivo for mouse gallbladder emptying at 1.0 uM/kg, po. The test is classed as functional.
Test [5] deals with Mus musculus. In words: Compound tested in vivo for mouse gallbladder emptying at 10 uM/kg, po. The test is classed as functional.
Test [6] addresses T3, Cholecystokinin receptor type A (Homo sapiens, UniProt P32238).
T3 sequence (P32238 whole entry): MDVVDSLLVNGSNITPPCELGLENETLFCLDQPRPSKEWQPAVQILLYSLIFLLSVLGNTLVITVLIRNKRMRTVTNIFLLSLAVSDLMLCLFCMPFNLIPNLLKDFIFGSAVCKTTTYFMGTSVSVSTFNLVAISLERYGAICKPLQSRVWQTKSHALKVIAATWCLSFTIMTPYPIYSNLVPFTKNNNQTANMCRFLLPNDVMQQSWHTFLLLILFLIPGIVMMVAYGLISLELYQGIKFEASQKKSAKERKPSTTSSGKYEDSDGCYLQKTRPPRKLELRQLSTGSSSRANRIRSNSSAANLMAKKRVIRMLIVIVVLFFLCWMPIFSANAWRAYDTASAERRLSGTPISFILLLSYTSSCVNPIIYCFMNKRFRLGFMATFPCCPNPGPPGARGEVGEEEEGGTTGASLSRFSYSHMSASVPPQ
Briefly: Binding affinity against human Cholecystokinin type A receptor in membrane preparation isolated from CHO-K1 cells stably transfected with cDNA of human CCK-A using [125I]-Bolton-Hunter CCK-8 as radioligand. The test is classed as cell membranes.

In test [1], `CC(C)N(C(=O)CN1C(=O)C(NC(=O)Nc2ccccc2)C(=O)N(c2ccccc2)c2ccccc21)c1ccccc1` (configuration not stated) yielded an ED50 of 1600 nM. This molecule also gave an RE in the test filed under Cavia porcellus of 0.8. Further, the Activity with Mus musculus [2] was found to be 78%.

As a reminder, the IC50 is the concentration that gives 50% inhibition. A high value points to weaker potency. For the molecule `CC(C)N(C(=O)CN1C(=O)C(C)(NC(=O)Nc2ccccc2)C(=O)N(c2ccccc2)c2ccccc21)c1ccccc1` (configuration not stated), the IC50 in test [3] was 282 nM. In test [1], the ED50 was more than 10000 nM. This molecule also displayed an RE in the test listed under Cavia porcellus of 0.5.

`CCC1(CC(=O)Nc2ccccc2)C(=O)N(CC(=O)N(c2ccccc2)C(C)C)c2ccccc2N(c2ccccc2)C1=O` (configuration not stated) had an IC50 in test [3] of 794 nM. In test [1], this molecule showed an ED50 of 780 nM. The RE in the test filed under Cavia porcellus stood at 0.6. Moreover, the Activity is given as 68% in the test on Mus musculus [2], 45% with Mus musculus [4] and 42% in the test with Mus musculus [5].

Consider `CC(C)N(C(=O)CN1C(=O)C(NC(=O)Cc2ccccc2)C(=O)N(c2ccccc2)c2ccccc21)c1ccccc1` (configuration not stated), for which, in the test filed under Cavia porcellus, the RE is given as 0.3.

`CC(C)N(C(=O)CN1C(=O)C(C)(CC(=O)Nc2ccccc2)C(=O)N(c2ccccc2)c2ccccc21)c1ccccc1` (configuration not stated): the concentration for half-maximal inhibition (IC50) in test [3] was 8320 nM; in test [6], 75.9 nM. The ED50 in test [1] turned out to be 200 nM. Besides, the RE in the test filed under Cavia porcellus came out at 0.7. Also, the values for the Activity in the test with Mus musculus [2], in the test on Mus musculus [4] and in the test with Mus musculus [5] were 73%, 36% and 73%, respectively.

Regarding `CC(C)N(C(=O)CN1C(=O)C(CC(=O)Nc2ccccc2)C(=O)N(c2ccccc2)c2ccccc21)c1ccccc1` (configuration not stated), the IC50 in test [3] is 832 nM; in test [6], 155 nM. The molecule further displayed an ED50 in test [1] of 430 nM. In the test filed under Cavia porcellus, the RE was 0.5. Besides, the Activity in the test on Mus musculus [2] came to 63%; in the test on Mus musculus [4] it was 34%.

`CC(C)N(C(=O)CN1C(=O)C(OC(=O)Nc2ccccc2)C(=O)N(c2ccccc2)c2ccccc21)c1ccccc1` (configuration not stated) came in with an RE in the test filed under Cavia porcellus of 0.2.

`CSCC[C@H](NC(=O)[C@H](Cc1ccc(OS(=O)(=O)O)cc1)NC(=O)[C@@H](N)CC(=O)O)C(=O)NCC(=O)N[C@@H](Cc1c[nH]c2ccccc12)C(=O)N[C@@H](CCSC)C(=O)N[C@@H](CC(=O)O)C(=O)N[C@@H](Cc1ccccc1)C(N)=O` [SINCALIDE] returned an ED50 in test [1] of 2 nM. In the test listed under Cavia porcellus, the RE is recorded as 1.

With `CC(C)N(C(=O)CN1C(=O)C(NC(=O)Oc2ccccc2)C(=O)N(c2ccccc2)c2ccccc21)c1ccccc1` (configuration not stated), the RE in the test filed under Cavia porcellus is on record as 0.2.

Turning to `CC(C)N(C(=O)CN1C(=O)C(CC(=O)Nc2ccccc2)(Cc2ccccc2)C(=O)N(c2ccccc2)c2ccccc21)c1ccccc1` (configuration not stated), the 50% inhibitory concentration (IC50) in test [3] is 8910 nM; in test [6], 389 nM.
